{"data": "Assay results gathered from unrelated publications", "target": "Serine/threonine-protein kinase STK11 (STK11, Homo sapiens, UniProt Q15831)", "Residues used in one study (Q15831 1-433)": "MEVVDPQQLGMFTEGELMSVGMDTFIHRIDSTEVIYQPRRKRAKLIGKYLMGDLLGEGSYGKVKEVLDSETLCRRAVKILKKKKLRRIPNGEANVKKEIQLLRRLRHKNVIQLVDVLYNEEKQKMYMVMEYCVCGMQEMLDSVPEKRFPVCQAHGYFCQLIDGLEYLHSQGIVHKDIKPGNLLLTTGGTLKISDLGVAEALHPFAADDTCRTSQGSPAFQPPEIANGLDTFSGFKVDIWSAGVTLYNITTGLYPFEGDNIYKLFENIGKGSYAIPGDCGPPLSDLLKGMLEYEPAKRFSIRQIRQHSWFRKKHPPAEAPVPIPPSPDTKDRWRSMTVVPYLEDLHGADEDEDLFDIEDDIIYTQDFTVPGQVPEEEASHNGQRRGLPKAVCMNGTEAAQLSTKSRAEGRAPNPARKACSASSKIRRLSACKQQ"}
{"Structure (SMILES)": "COc1ncc2cc3ccccc3nc2c1C#N", "effect on": "cell-free assay", "technique": "competition with immobilised ligand", "tested at": "5 µM", "remaining binding [%]": 99}
{"Structure (SMILES)": "CCN1CCN(Cc2ccc(C(=O)Nc3ccc(C)c(Oc4ccc5c(c4)CC(=O)N5)c3)cc2C(F)(F)F)CC1", "effect on": "binding", "technique": "competition with immobilised ligand", "tested at": "1 µM", "remaining binding [%]": 100}
{"Structure (SMILES)": "CS(=O)(=O)N1CCCC(NC(=O)[C@H](CCC2CCCCC2)NC(=O)c2ccc(CNc3ncnc4c3nnn4-c3ccccc3)cc2)C1 (stereo partly drawn)", "effect on": "cell-free assay", "technique": "competition with immobilised ligand", "tested at": "0.1 µM", "remaining binding [%]": 100}
{"Structure (SMILES)": "O=C(Nc1c[nH]nc1C(=O)NC1CCNCC1)c1cc(F)cc(F)c1", "effect on": "binding", "technique": "competition with immobilised ligand", "tested at": "1 µM", "remaining binding [%]": 78}
{"Structure (SMILES)": "CN(C)c1ncc(F)c(-c2cnn3ncccc23)n1", "effect on": "binding", "tested at": "1 µM", "remaining binding [%]": 100}
{"Structure (SMILES)": "CNC(=O)[C@@H]1CC[C@@H](n2c(-c3ccc4cnccc4c3)nc3ccc(C(=O)NCc4cccc(C(N)=O)c4)cc32)C1", "effect on": "binding", "technique": "competition with immobilised ligand", "tested at": "1 µM", "remaining binding [%]": 93}
{"Structure (SMILES)": "Cc1nc(C2CCN(C(=O)c3ccc(OC(F)(F)F)cc3N)CC2)c2ncc(N3CCN(C)CC3)cc2n1", "effect on": "cell-free assay", "technique": "competition with immobilised ligand", "tested at": "1 µM", "remaining binding [%]": 100}
{"Structure (SMILES)": "COc1cnc(Nc2cccc(S(N)(=O)=O)c2)nc1N1CCN(c2ccccc2)C(=O)C1", "effect on": "binding", "technique": "competition with immobilised ligand", "tested at": "1 µM", "remaining binding [%]": 100}
{"Structure (SMILES)": "F[C@@H]1CCN(c2nccc(-c3cnn4ncccc34)n2)C1", "effect on": "binding", "tested at": "1 µM", "remaining binding [%]": 100}
{"Structure (SMILES)": "CCc1ccccc1C(=O)Nc1n[nH]c2c(C)c(F)c(C3C(C#N)=C(C)N(C)C(C)=C3C#N)cc12", "effect on": "cell-free assay", "technique": "competition with immobilised ligand", "tested at": "1 µM", "remaining binding [%]": 100}
{"Structure (SMILES)": "CC1CCCN1c1nccc(-c2cnn3ncccc23)n1 (stereo not drawn)", "effect on": "binding", "tested at": "1 µM", "remaining binding [%]": 100}
{"Structure (SMILES)": "N#Cc1ccccc1CSc1nnc2c(n1)[nH]c1ccccc12", "effect on": "binding", "technique": "competition with immobilised ligand", "tested at": "10 µM", "remaining binding [%]": 87}
{"Structure (SMILES)": "Nc1c(C(=O)NCc2ccc(C(=O)NCCCC3CCCCC3)cc2)cnn1-c1ccccc1", "effect on": "cell-free assay", "technique": "competition with immobilised ligand", "tested at": "0.1 µM", "remaining binding [%]": 100}
{"Structure (SMILES)": "O=C(c1ccc(Nc2nccc(-c3cc4ccccc4s3)n2)cc1)N1CCC(N2CCCC2)CC1", "effect on": "binding", "technique": "competition with immobilised ligand", "tested at": "1 µM", "remaining binding [%]": 4.3}
{"Structure (SMILES)": "c1cnn2ncc(-c3ccnc(N4CCC45COC5)n3)c2c1", "effect on": "binding", "tested at": "1 µM", "remaining binding [%]": 84}
{"Structure (SMILES)": "Cc1cnc(Nc2ccc(C(=O)N3CCC(N4CCCC4)CC3)cc2)nc1-c1cc2ccccc2s1", "effect on": "binding", "technique": "competition with immobilised ligand", "tested at": "1 µM", "remaining binding [%]": 2.5}
{"Structure (SMILES)": "C[C@@H]1CN(c2ccc3ncc(-c4ccc5[nH]nc(C6CC6)c5c4)n3n2)C[C@H](C)O1", "effect on": "binding", "technique": "competition with immobilised ligand", "tested at": "50 nM", "remaining binding [%]": 72}
{"Structure (SMILES)": "O=C(NCCCN1CCOCC1)c1ccc(Nc2nccc(-c3cc4ccccc4s3)n2)cc1", "effect on": "binding", "technique": "competition with immobilised ligand", "tested at": "1 µM", "remaining binding [%]": 3.9}
{"Structure (SMILES)": "Cc1cc(NC(=O)c2cccc(S(F)(F)(F)(F)F)c2)cc(-n2ccn3nc(-c4cccnc4)cc23)c1", "effect on": "cell-free assay", "technique": "competition with immobilised ligand", "tested at": "1 µM", "remaining binding [%]": 100}
{"Structure (SMILES)": "CN(C)c1nccc(-c2cnc3ncccn23)n1", "effect on": "binding", "tested at": "1 µM", "remaining binding [%]": 100}
{"Structure (SMILES)": "O=C(O)[C@@H]1[C@@H](Cn2nnc3ccccc3c2=O)CC[C@H]1C(=O)c1ccc(OCCC2CCOCC2)cc1", "effect on": "cell-free assay", "technique": "competition with immobilised ligand", "tested at": "1 µM", "remaining binding [%]": 94}
{"Structure (SMILES)": "C=CC(=O)N1CCC(C(=O)NCC(=O)N2CCN(c3nc(-c4cnc(N)nc4C(F)F)nc(N4CCOCC4)n3)CC2)CC1", "effect on": "binding", "technique": "competition with immobilised ligand", "tested at": "1 µM", "remaining binding [%]": 100}
{"Structure (SMILES)": "O=C(O)c1cc(-c2ccc(C3CCNCC3)cc2)c2ccc(-c3ccc(C(F)(F)F)cc3)cc2c1", "effect on": "cell-free assay", "technique": "competition with immobilised ligand", "tested at": "1 µM", "remaining binding [%]": 100}
{"Structure (SMILES)": "C[C@@H]1CCN(c2nccc(-c3cnn4ncccc34)n2)C1", "effect on": "binding", "tested at": "1 µM", "remaining binding [%]": 100}
